Reference: ChEMBL document CHEMBL1649330, “Multicenter study for defining the breakpoint for rifampin resistance in Neisseria meningitidis by rpoB sequencing” (2010)
Values after ≈ are worked out from the molar mass of the structure shown.

Tests used:
Format in all cases: functional
[1] = tested on: Neisseria meningitidis; assay: Antimicrobial activity against Neisseria meningitidis harboring rpoB10 H552R mutant allele by Etest
Procedure, shortened: (§1)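 Rifampin MIC by Etest on meningococcal clinical isolates collected by the participating national laboratories, with MIC read in mg/liter. The rpoB gene of each isolate was sequenced and assigned to an allele. Isolates were serogrouped by agglutination with serogroup-specific antisera.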

[2] = tested on: Neisseria meningitidis; assay: Antimicrobial activity against Neisseria meningitidis harboring rpoB11 H552N mutant allele by Etest; procedure, shortened: as §1
[3] = tested on: Neisseria meningitidis; assay: Antimicrobial activity against Neisseria meningitidis harboring rpoB12 H552L mutant allele by Etest; procedure, shortened: as §1
[4] = tested on: Neisseria meningitidis; assay: Antimicrobial activity against Neisseria meningitidis harboring rpoB13 H552Y mutant allele by Etest; procedure, shortened: as §1
[5] = tested on: Neisseria meningitidis; assay: Antimicrobial activity against Neisseria meningitidis harboring rpoB14 S548F mutant allele by Etest; procedure, shortened: as §1
[6] = tested on: Neisseria meningitidis; assay: Antimicrobial activity against Neisseria meningitidis harboring rpoB15 H552N mutant allele by Etest; procedure, shortened: as §1
[7] = tested on: Neisseria meningitidis; assay: Antimicrobial activity against Neisseria meningitidis harboring rpoB16 H552Y mutant allele by Etest; procedure, shortened: as §1
[8] = tested on: Neisseria meningitidis; assay: Antimicrobial activity against Neisseria meningitidis harboring rpoB17 H552Y mutant allele by Etest; procedure, shortened: as §1
[9] = tested on: Neisseria meningitidis; assay: Antimicrobial activity against Neisseria meningitidis harboring rpoB19 S557F mutant allele by Etest; procedure, shortened: as §1
[10] = tested on: Neisseria meningitidis; assay: Antimicrobial activity against Neisseria meningitidis harboring rpoB20 H552Y mutant allele by Etest; procedure, shortened: as §1
[11] = tested on: Neisseria meningitidis; assay: Antimicrobial activity against Neisseria meningitidis harboring rpoB23 S548F mutant allele by Etest; procedure, shortened: as §1
[12] = tested on: Neisseria meningitidis; assay: Antimicrobial activity against Neisseria meningitidis harboring rpoB26 D542N and S557F mutant allele by Etest; procedure, shortened: as §1
[13] = tested on: Neisseria meningitidis; assay: Antimicrobial activity against Neisseria meningitidis harboring rpoB32 H552Y mutant allele by Etest; procedure, shortened: as §1
[14] = tested on: Neisseria meningitidis; assay: Antimicrobial activity against Neisseria meningitidis harboring rpoB36 H552N mutant allele by Etest; procedure, shortened: as §1
[15] = tested on: Neisseria meningitidis; assay: Antimicrobial activity against Neisseria meningitidis harboring rpoB37 G560S mutant allele by Etest; procedure, shortened: as §1
[16] = tested on: Neisseria meningitidis; assay: Antimicrobial activity against Neisseria meningitidis harboring rpoB39 D542V mutant allele by Etest; procedure, shortened: as §1
[17] = tested on: Neisseria meningitidis; assay: Antimicrobial activity against Neisseria meningitidis harboring rpoB44 H552Y mutant allele by Etest; procedure, shortened: as §1
[18] = tested on: Neisseria meningitidis; assay: Antimicrobial activity against Neisseria meningitidis harboring rpoB45 D542V mutant allele by Etest; procedure, shortened: as §1
[19] = tested on: Neisseria meningitidis; assay: Antimicrobial activity against Neisseria meningitidis harboring rpoB46 H552N mutant allele by Etest; procedure, shortened: as §1
[20] = tested on: Neisseria meningitidis; assay: Antimicrobial activity against Neisseria meningitidis harboring rpoB50 S557F mutant allele by Etest; procedure, shortened: as §1
[21] = tested on: Neisseria meningitidis; assay: Antimicrobial activity against Neisseria meningitidis harboring rpoB51 H552Y mutant allele by Etest; procedure, shortened: as §1
[22] = tested on: Neisseria meningitidis; assay: Antimicrobial activity against Neisseria meningitidis harboring rpoB53 G560S mutant allele by Etest; procedure, shortened: as §1
[23] = tested on: Neisseria meningitidis; assay: Antimicrobial activity against Neisseria meningitidis harboring rpoB57 D542N mutant allele by Etest; procedure, shortened: as §1
[24] = tested on: Neisseria meningitidis; assay: Antimicrobial activity against Neisseria meningitidis expressing wild type rpoB1 allele by Etest
Procedure, shortened: (§2)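 Rifampin MIC by Etest on meningococcal isolates from participating national laboratories, with rpoB sequenced for each isolate. Values are geometric means of MICs over all isolates carrying a given allele that lacks alterations at S548, H552 and S557 and lacks D542V. Only alleles represented by at least five isolates were reported.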

[25] = tested on: Neisseria meningitidis; assay: Antimicrobial activity against Neisseria meningitidis expressing wild type rpoB2 allele by Etest; procedure, shortened: as §2
[26] = tested on: Neisseria meningitidis; assay: Antimicrobial activity against Neisseria meningitidis expressing wild type rpoB4 allele by Etest; procedure, shortened: as §2
[27] = tested on: Neisseria meningitidis; assay: Antimicrobial activity against Neisseria meningitidis expressing wild type rpoB5 allele by Etest; procedure, shortened: as §2
[28] = tested on: Neisseria meningitidis; assay: Antimicrobial activity against Neisseria meningitidis expressing wild type rpoB9 allele by Etest; procedure, shortened: as §2
[29] = tested on: Neisseria meningitidis; assay: Antimicrobial activity against Neisseria meningitidis expressing wild type rpoB18 allele by Etest; procedure, shortened: as §2
[30] = tested on: Neisseria meningitidis; assay: Antimicrobial activity against Neisseria meningitidis expressing wild type rpoB27 allele by Etest; procedure, shortened: as §2
[31] = tested on: Neisseria meningitidis; assay: Antimicrobial activity against Neisseria meningitidis expressing wild type rpoB28 allele by Etest; procedure, shortened: as §2
[32] = tested on: Neisseria meningitidis; assay: Antimicrobial activity against Neisseria meningitidis expressing wild type rpoB31 allele by Etest; procedure, shortened: as §2
[33] = tested on: Neisseria meningitidis; assay: Antimicrobial activity against Neisseria meningitidis expressing wild type rpoB34 allele by Etest; procedure, shortened: as §2
[34] = tested on: Neisseria meningitidis; assay: Antimicrobial activity against Neisseria meningitidis expressing wild type rpoB40 allele by Etest; procedure, shortened: as §2

For `CO[C@H]1/C=C/O[C@@]2(C)Oc3c(C)c(O)c4c(O)c(c(/C=N/N5CCN(C)CC5)c(O)c4c3C2=O)NC(=O)/C(C)=C\C=C\[C@H](C)[C@H](O)[C@@H](C)[C@@H](O)[C@@H](C)[C@H](OC(C)=O)[C@@H]1C` [RIFAMPIN], which MIC [1] is on record?
The MIC was greater than 32 µg/mL.

And the MIC [2]?
The MIC was greater than 32 µg/mL.

What about the MIC [3] of the same compound?
The MIC was greater than 32 µg/mL.

What about the MIC [4] of the same compound?
Its MIC is greater than 32 µg/mL.

And the MIC [5]?
Its MIC is greater than 32 µg/mL.

What about the MIC [6] of the same compound?
The MIC was greater than 32 µg/mL.

What about the MIC [7] of the same compound?
The MIC was greater than 32 µg/mL.

And the MIC [8]?
The MIC was greater than 32 µg/mL.

What about the MIC [9] of the same compound?
Its MIC is greater than 32 µg/mL.

What about the MIC [10] of the same compound?
The MIC was greater than 32 µg/mL.

What about the MIC [11] of the same compound?
Its MIC is greater than 32 µg/mL.

What about the MIC [12] of the same compound?
The MIC was greater than 32 µg/mL.

And the MIC [13]?
The MIC was greater than 32 µg/mL.

What about the MIC [14] of the same compound?
The MIC was 8 µg/mL (≈ 9.72 µM).

And the MIC [15]?
Its MIC is 8 µg/mL (≈ 9.72 µM).

What about the MIC [16] of the same compound?
Its MIC is greater than 32 µg/mL.

What about the MIC [17] of the same compound?
The MIC was 256 µg/mL (≈ 311 µM).

What about the MIC [18] of the same compound?
Its MIC is 256 µg/mL (≈ 311 µM).

And the MIC [19]?
The MIC was 256 µg/mL (≈ 311 µM).

And the MIC [20]?
The MIC was greater than 32 µg/mL.

And the MIC [21]?
The MIC was greater than 32 µg/mL.

What about the MIC [22] of the same compound?
The MIC was 0.125 µg/mL (≈ 0.152 µM).

And the MIC [23]?
Its MIC is 0.125 µg/mL (≈ 0.152 µM).

And the MIC [24]?
The MIC was 0.225 µg/mL (≈ 0.273 µM).

And the MIC [25]?
Its MIC is 0.057 µg/mL (≈ 0.0693 µM).

What about the MIC [26] of the same compound?
The MIC was 0.089 µg/mL (≈ 0.108 µM).

What about the MIC [27] of the same compound?
Its MIC is 0.061 µg/mL (≈ 0.0741 µM).

What about the MIC [28] of the same compound?
The MIC was 0.065 µg/mL (≈ 0.079 µM).

What about the MIC [29] of the same compound?
Its MIC is 0.024 µg/mL (≈ 0.0292 µM).

And the MIC [30]?
Its MIC is 0.15 µg/mL (≈ 0.182 µM).

And the MIC [31]?
Its MIC is 0.025 µg/mL (≈ 0.0304 µM).

What about the MIC [32] of the same compound?
Its MIC is 0.015 µg/mL (≈ 0.0182 µM).

And the MIC [33]?
The MIC was 0.029 µg/mL (≈ 0.0352 µM).

And the MIC [34]?
Its MIC is 0.034 µg/mL (≈ 0.0413 µM).
